# Bioassay records from PubChem.
# KCNQ1 act = potentiators or activators of KCNQ1 channel, primary screen, cell-based, thallium flux, high-throughput; Potassium voltage-gated channel subfamily KQT member 1 (Homo sapiens), P51787; CHO-K1 KCNQ1, thallium flux FluxOR fluorescence; stronger effect = higher value; B-score at 10 µM; 0.35% of 310,000 active; AID 2648, 2010;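 active means fluorescence ratio B-score, a plate-corrected score, at least three library SD, with initial intensity B-score within 5 SD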
#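 Assay system: CHO-K1 cells stably expressing KCNQ1. Medium: assay buffer for compound exposure, DMSO matched across wells. Timing: 37 °C overnight plating, 90-min dark dye load, 20-min compound pretreatment. Signal: kinetic FluxOR fluorescence, 10 s baseline plus 110 s post-stimulus.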
# KCNK9 inh = KCNK9 potassium channel inhibitors, primary screen, HEK293 cells, thallium flux. FluxOR thallium flux fluorescence; stronger effect = lower value. B-score at 10 µM. Potassium channel subfamily K member 9 (Homo sapiens), Q9NPC2. 1.2% of 310,000 active;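 active means ratio B-score over 3 SD below the library mean, with starting fluorescence within 5 SD of its mean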;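 further: negative B-score means less thallium flux so channel inhibition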
# hERG protect = hERG rescue from dofetilide block, primary screen, cell-based, CHO-hERG, FluxOR thallium flux, dofetilide IC70; Voltage-gated inwardly rectifying potassium channel KCNH2 (Homo sapiens), Q12809; dofetilide IC70 present; activation (rescue from dofetilide block), less the hit threshold, % at 10 µM; 0.51% of 310,000 active;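 active means activation above the mean of controls blocked by dofetilide plus 5 SD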;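 further: thallium influx through hERG after potassium depolarization seen as dye fluorescence rise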
# Target sequence (Q12809 whole entry, looked up): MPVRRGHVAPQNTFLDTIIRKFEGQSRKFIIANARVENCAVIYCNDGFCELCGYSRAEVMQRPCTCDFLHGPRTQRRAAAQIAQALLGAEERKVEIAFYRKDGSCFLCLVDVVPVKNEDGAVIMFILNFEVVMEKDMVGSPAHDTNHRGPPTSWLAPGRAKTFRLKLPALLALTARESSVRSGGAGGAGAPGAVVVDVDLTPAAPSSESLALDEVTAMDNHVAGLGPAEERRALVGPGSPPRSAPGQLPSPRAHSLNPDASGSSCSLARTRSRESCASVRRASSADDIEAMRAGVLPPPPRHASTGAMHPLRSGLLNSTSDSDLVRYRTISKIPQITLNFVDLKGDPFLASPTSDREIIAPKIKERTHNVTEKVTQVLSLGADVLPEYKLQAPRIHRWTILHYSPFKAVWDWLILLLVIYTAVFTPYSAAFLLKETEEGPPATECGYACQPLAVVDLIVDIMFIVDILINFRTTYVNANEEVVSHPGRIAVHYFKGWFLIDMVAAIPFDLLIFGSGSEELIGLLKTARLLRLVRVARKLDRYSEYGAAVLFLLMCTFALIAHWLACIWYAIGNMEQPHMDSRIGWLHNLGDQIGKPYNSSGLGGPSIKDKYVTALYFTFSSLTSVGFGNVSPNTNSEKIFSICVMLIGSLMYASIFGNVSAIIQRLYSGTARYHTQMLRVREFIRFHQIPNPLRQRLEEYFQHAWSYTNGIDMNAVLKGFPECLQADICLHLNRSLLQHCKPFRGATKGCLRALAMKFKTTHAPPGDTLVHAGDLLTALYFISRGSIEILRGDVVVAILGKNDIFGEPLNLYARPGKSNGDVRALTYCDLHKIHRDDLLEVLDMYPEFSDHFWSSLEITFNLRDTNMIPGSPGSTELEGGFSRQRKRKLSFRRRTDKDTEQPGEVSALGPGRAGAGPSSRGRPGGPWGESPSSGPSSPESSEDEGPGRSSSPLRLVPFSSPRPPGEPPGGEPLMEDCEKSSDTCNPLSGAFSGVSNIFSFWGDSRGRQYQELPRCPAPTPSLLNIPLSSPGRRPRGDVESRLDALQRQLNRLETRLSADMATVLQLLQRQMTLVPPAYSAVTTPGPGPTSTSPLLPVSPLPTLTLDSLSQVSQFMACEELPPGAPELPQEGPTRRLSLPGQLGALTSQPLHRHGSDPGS
# Kir21 block = inhibitors of mouse Kir2.1 inward-rectifier potassium channel; 0.85% of 310,000 active; AID 1672, 2009; HEK293-Kir2.1, FluxOR thallium flux fluorescence; stronger effect = lower value; B-score at 10 µM;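 active means fluorescence ratio B-score at or below minus 3 SD of library scores, with starting-brightness B-score within 2 SD, cut at about -4.2 in these data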;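 further: channel flux triggered by added potassium and thallium sulfate stimulus; B-score of peak minus minimum fluorescence over baseline after thallium stimulus; more negative B-score means stronger Kir2.1 block with less thallium influx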
# KCNK3 inh = human KCNK3 channel inhibitors, primary screen, CHO cells, FluxOR thallium flux, B-score | FluxOR fluorescence; stronger effect = lower value | AID 602410, 2012 | 0.84% of 340,000 active | B-score at 10 µM;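 active means B-score under library mean minus 4 SD, starting fluorescence ratio at most library mean plus 5 SD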;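 further: more negative B-score means stronger inhibition of thallium flux through KCNK3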
# KCNQ1 inh = inhibitors of human KCNQ1 channel, primary screen, cell-based, thallium flux, high-throughput | 1.3% of 310,000 active | CHO-K1 KCNQ1, FluxOR thallium flux fluorescence; stronger effect = higher value | B-score at 10 µM;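 active means compounds whose thallium flux B-score, printed positive for inhibition, exceeds three library SD while starting fluorescence stays within three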;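 further: channel opened by potassium depolarization with thallium stimulus after 20 min compound exposure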
# Hits are given with their value; . = inactive; / = no result shown. An excerpt weighted towards active compounds, which were near 3.7% of everything screened.
SMILES,KCNQ1 act,KCNK9 inh,hERG protect,Kir21 block,KCNK3 inh,KCNQ1 inh
Cc1ccc(CNC(=O)CCSCc2ccc(C)cc2)cc1,.,.,.,.,.,.
Cc1ccc2c(c1)N(CCC(=O)NCc1cccs1)C(=O)C(C)O2 (stereo unspecified),.,.,.,.,.,.
Cn1c(=N)n(CC(O)c2cccc3ccccc23)c2ccccc21 (stereo unspecified),.,.,.,-4.4,.,.
COc1cccc(C(=O)Nc2ccc(NC(=O)C3CC=CCC3C(=O)O)cc2)c1 (stereo unspecified),.,.,.,.,.,.
CC(=O)Nc1ccc(S(=O)(=O)N2CCN(c3cc(C)nc4ccccc34)CC2)cc1,.,.,.,.,.,.
c1ccc2c(c1)[nH]c1c(N3CCSCC3)ncnc12,/,/,/,/,-9.7,/
CN(C)CCCN(C(=O)c1cc(-c2cccs2)nc2ccccc12)c1nc2c(F)cccc2s1,.,.,.,.,.,6
Cc1cccc(/C=C2/S/C(=N/N=C3\CC4CCC3(C)C4(C)C)NC2=O)c1 (stereo unspecified),18,.,14.0,.,.,.
CSCC[C@H](NC(=O)C1CCN(S(=O)(=O)c2ccccc2)CC1)C(=O)NC1CC1,.,.,.,.,.,.
O=C(N/N=C/c1cn(-c2ccccc2)nc1-c1ccc(F)cc1)c1ccc(Br)o1,.,.,.,.,-8.7,.
CCCN(CC1CC1)C(=O)COC(=O)c1oc2c(F)cccc2c1C,/,/,/,/,.,/
CCOC(=O)C1CCN(c2ccccc2CN2CCN(c3ccccc3OCC)CC2)CC1,.,.,.,.,.,.
CC12CCC(=O)N1C(C(=O)Nc1ccccc1F)CS2 (stereo unspecified),.,.,.,.,.,.
Cc1ccc(OCCNC(=O)c2cc(C(=O)NCCOc3ccc(C)cc3)cc([N+](=O)[O-])c2)cc1,.,.,.,.,.,10
Cc1ccn2c(NC(=O)C(C)(C)Oc3ccc(Cl)cc3)c(-c3cccs3)nc2c1,.,-7.4,.,.,.,.
O=C(NCCO)c1c(O)c2cccc3c2n(c1=O)CC3,.,.,.,.,.,.
CC(C)c1ccccc1OCC(=O)NC1CCCc2ccccc21 (stereo unspecified),.,.,.,-6.97,.,.
CCC(=O)Nc1cccc(NC(=O)c2ccc(C)c([N+](=O)[O-])c2)c1,.,.,.,.,.,.
COc1ccc(NC(=O)N2CCCc3cc(C)ccc32)c(OC)c1,.,.,.,.,.,.
CN(CC(=O)NCc1ccccc1)CC(=O)Nc1ccc(Cl)c(C(F)(F)F)c1,/,/,/,/,-9.4,/
CN(Cc1ccccc1)C(=O)COc1ccccc1Cl,.,.,.,.,.,.
COc1ccc2c(c1)sc(N)[n+]2Cc1cc(C)cc2cccnc12,.,.,.,-4.5,.,.
COc1cccc(C(=O)NNC(=O)C(=O)Nc2cccc3ccccc23)c1,36,.,43,.,.,.
Cc1cc(C)cc(NC(=S)N2CCN(c3ncc(C(F)(F)F)cc3Cl)CC2)c1,.,.,.,.,.,.
CC(=O)N1c2ccc(S(=O)(=O)N3CCCCC3)cc2CC1C(=O)Nc1ccc(C)cc1 (stereo unspecified),.,.,.,.,.,.
SMILES,KCNQ1 act,KCNK9 inh,hERG protect,Kir21 block,KCNK3 inh,KCNQ1 inh
CCN(CC)S(=O)(=O)c1cc(NC(=O)c2ccc3c(c2)NC(=O)C(C)S3)ccc1C (stereo unspecified),/,/,/,/,.,/
C=CCn1c(O)c(N=NC(=O)OCC)c2ccccc21,.,.,.,.,.,.
CN(Cc1ccc(F)cc1)C(=O)c1cccc(S(=O)(=O)N2CCN(Cc3ccccc3)CC2)c1,.,.,.,.,.,.
Cc1cccc(NC(=O)c2n[nH]c([N+](=O)[O-])c2Br)c1C,.,.,.,.,.,7
Cc1cc(C)cc(NC(=O)C(c2ccccc2)N2CCN(CC(=O)NC3CC3)CC2)c1 (stereo unspecified),/,/,/,/,.,/
O=c1c2ccc(Cl)cc2nc(-c2cccc(C(F)(F)F)c2)n1O,136,.,75,.,.,.
